Results gathered from unrelated publications.
Lines come from different studies, so protocols differ. pIC50: −log10 of the molar value.
Cell line: MDA-MB-468
Read-out: cell growth or viability

CCc1ccc(N2NC(=O)/C(=C/c3ccc(-c4ccc(S(=O)(=O)Nc5nccs5)cc4)o3)C2=O)cc1
pIC50 (MTT; 72 h): 4.13

NC1(C(=O)N[C@@H](CCO)c2ccc(Cl)cc2)CCN(c2ncnc3[nH]ccc23)CC1
GI50 (72 h): > 8 µM

COc1ccc(C(=O)/C=C/c2cccc(Br)c2)cc1S(N)(=O)=O
inhibition (SRB; 10 µM): 154%

COc1ccc(-c2ccc(-c3ccc(C(=N)N)nc3)s2)cc1Cl
GI50 (SRB): 1.74 µM

Cc1cc(NCCCCCCCCNc2cc(C)nc3cc(N)ccc23)c2ccc(N)cc2n1
pIC50 (MTT): 5.29

CC(=O)c1c(C)c2cnc(Nc3ccc(N4CCNCC4)cn3)nc2n(C2CCCC2)c1=O
GI50 (resazurin): 7.5 µM

COc1cc(-c2ccc(-c3ccc(C(=N)N)nc3)s2)cc(OC)c1OC
GI50 (SRB): 1.74 µM

COc1ccc(C(=O)/C=C/c2ccc(Cl)c(Cl)c2)cc1S(N)(=O)=O
inhibition (SRB; 10 µM): 119%

c1csc(-c2c3ccccc3cc3c2ccc2ccccc23)c1
pIC50 (MTT): 4.47

Cc1cc(NS(=O)(=O)c2ccc(NC(=O)COc3ccc(C(C)(C)c4ccccc4)cc3)cc2)nc(C)n1
pIC50 (MTT; 48 h): 4.35

Cc1ncsc1-c1ccc(CNC(=O)[C@@H]2C[C@@H](O)CN2C(=O)[C@@H](NC(=O)CCCCCCCCCC(=O)N2CCN(CC[C@H](NC(=O)C3(N)CCN(c4ncnc5[nH]ccc45)CC3)c3ccc(Cl)cc3)CC2)C(C)(C)C)cc1
GI50 (72 h): 0.49 µM

Cc1cc(NCCCCCCCNc2cc(C)nc3cc(N)ccc23)c2ccc(N)cc2n1
pIC50 (MTT; 96 h): 4.80
